Assay results taken from PMC3016154 (Journal of biomolecular screening, 2010).

Tests used:
EAAT2 = details: cited from earlier work
[1] = system: EAAT2 protein expression (human EAAT2 transcripts with the 1091-nucleotides 5′ UTR); assay: Cell-based ELISA for EAAT2 protein expression in PA-EAAT2 cells; details: retinoic acid 1.5 μg/mL, 384-well format, vs DMSO
Summary of the method: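 PA-EAAT2 cells at 8000/well, grown 36 h in 2% FBS DMEM with geneticin, then switched to serum-free DMEM/geneticin and exposed 72 h (0.20% DMSO final). Fixed 2 h in 4% formaldehyde; peroxide quench, milk block; rabbit anti-EAAT2 1:2000 overnight at 4°C, HRP anti-rabbit 1:6000 for 2 h; chemiluminescence read at 40 min. % activation vs DMSO wells; EC50 from 12-point 3-fold series, […], quadruplicate.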

EAAT2 protein expression = details: mice, intraperitoneal injection; cited from earlier work

## C[C@]12C[C@H](O)[C@H]3[C@@H](CCC4=CC(=O)CC[C@@]43C)[C@@H]1CC[C@@H]2C(=O)CO [corticosterone]
EAAT2
  translational activator of EAAT2: translational activator of EAAT2

## CC1=C(/C=C/C(C)=C/C=C/C(C)=C/C(=O)O)C(C)(C)CCC1 [retinoic acid]
[1]
  PA-EAAT2 cell signal increase: 2- to 3.5 fold

## CO/N=C(\C(=O)N[C@@H]1C(=O)N2C(C(=O)O)=C(CSc3nc(=O)c(=O)[nH]n3C)CS[C@H]12)c1csc(N)n1 [ceftriaxone, Ceftriaxone]
EAAT2 protein expression
  induction of EAAT2 protein expression or glutamate uptake activity: only slightly induces
